≈ marks a conversion by molar mass, not a printed value. Bounds are passed on as bounds.

This note sets out measurements from ChEMBL document CHEMBL3596093, “Synthesis and antimicrobial evaluation of 5-aryl-1,2,4-triazole-3-thione derivatives containing a rhodanine moiety” (2015).

Assay [1] relates to Staphylococcus aureus. Description: Antibacterial activity against Staphylococcus aureus RN4220 after 24 hrs by two-fold serial dilution method. It counts as functional. The conditions noted are these: RN4220, 24 h. In a few lines:
(§1)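 Broth microdilution MIC. Bacteria grown to mid-log phase in Mueller-Hinton broth, diluted 1000-fold, about 10^5 CFU/mL. Compounds from DMSO stocks, two-fold serial dilution from a final 64 µg/mL. Incubation at 37 °C for 24 h. Growth read as absorbance at 630 nm on a microplate reader. Run in triplicate.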

Assay [2] has as its system Staphylococcus aureus. Description: Antibacterial activity against Staphylococcus aureus KCTC 209 after 24 hrs by two-fold serial dilution method. In kind it is functional. The conditions noted are these: KCTC 209, 24 h. In a few lines: (§2)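 Strains grown to mid-log phase in Mueller-Hinton broth, then diluted 1000-fold in the same broth to about 10^5 CFU/mL. Compounds were made up as DMSO stocks and two-fold serially diluted from a final top concentration of 64 µg/mL. Incubation was 37 °C for 24 h. Growth was read as absorbance at 630 nm on a microplate reader. MIC assays were run in triplicate.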

Assay [3] deals with Staphylococcus aureus. Description: Antibacterial activity against Staphylococcus aureus KCTC 503 after 24 hrs by two-fold serial dilution method. In kind it is functional. The conditions noted are these: KCTC 503, 24 h. In a few lines: as §2
The test system of assay [4] is Streptococcus mutans. Description: Antibacterial activity against Streptococcus mutans 3065 after 24 hrs by two-fold serial dilution method. In kind it is functional. The conditions noted are these: Streptococcus mutans, 3065, 24 h. In a few lines: as §2
For assay [5], the system named is Escherichia coli. Description: Antibacterial activity against Escherichia coli KCTC 1924 after 24 hrs by two-fold serial dilution method. It counts as functional. The conditions noted are these: KCTC 1924, 24 h. The method, boiled down:
as §2

In assay [6] the test system is Escherichia coli. Description: Antibacterial activity against Escherichia coli CCARM 1356 after 24 hrs by two-fold serial dilution method. In kind it is functional. The conditions noted are these: CCARM 1356, 24 h. The method, boiled down: as §2
The test system of assay [7] is Pseudomonas aeruginosa. Description: Antibacterial activity against Pseudomonas aeruginosa 2742 after 24 hrs by two-fold serial dilution method. It counts as functional. As to conditions: Pseudomonas aeruginosa, 2742, 24 h. In a few lines: as §2
Assay [8] relates to Pseudomonas aeruginosa. Description: Antibacterial activity against Pseudomonas aeruginosa 2004 after 24 hrs by two-fold serial dilution method. As to conditions: Pseudomonas aeruginosa, 2004, 24 h. It counts as functional. The method, boiled down: as §2
For another assay, the system named is Salmonella typhimurium. Description: Antibacterial activity against Salmonella typhimurium 2421 after 24 hrs by two-fold serial dilution method. In kind it is functional, Salmonella enterica subsp. enterica serovar Typhimurium. The conditions noted are these: Salmonella enterica, 2421, 24 h. In a few lines: as §2
The next assay deals with Candida albicans. Description: Antifungal activity against Candida albicans 7535 after 24 hrs by two-fold serial dilution method. In kind it is functional. As to conditions: Candida albicans, 7535, 24 h.
The test system of assay [9] is Staphylococcus aureus. Description: Bactericidal activity against Staphylococcus aureus RN4220 after 24 hrs by agar plate method. In kind it is functional. As to conditions: RN4220, 24 h. The method, boiled down: (§3)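 Samples of 5 µL from MIC wells with no visible growth were plated onto fresh Mueller-Hinton agar and incubated a further 24 h at 37 °C. MBC is the lowest concentration giving no visible colony growth on the agar. Assays were run in triplicate.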

Assay [10] relates to Escherichia coli. Description: Bactericidal activity against Escherichia coli KCTC 1924 after 24 hrs by agar plate method. As to conditions: KCTC 1924, 24 h. In kind it is functional. In a few lines:
as §3

Assay [11] deals with Escherichia coli. Description: Ratio of MBC to MIC for Escherichia coli KCTC 1924. It counts as functional. The method, boiled down:
(§4)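 The ratio divides MBC by MIC for the same strain. MIC comes from two-fold broth microdilution in Mueller-Hinton broth (about 10^5 CFU/mL, 37 °C, 24 h, absorbance at 630 nm). MBC comes from subculturing 5 µL from clear wells onto Mueller-Hinton agar for another 24 h at 37 °C, taken as the lowest concentration with no colonies.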

Assay [12] has as its system Staphylococcus aureus. Description: Antibacterial activity against methicillin-resistant Staphylococcus aureus CCARM 3167 after 24 hrs by two-fold serial dilution method. The conditions noted are these: CCARM 3167, 24 h. In kind it is functional. The method, boiled down:
as §1

The test system of assay [13] is Staphylococcus aureus. Description: Antibacterial activity against methicillin-resistant Staphylococcus aureus CCARM 3506 after 24 hrs by two-fold serial dilution method. It counts as functional. As to conditions: CCARM 3506, 24 h. The method, boiled down: as §1
Assay [14] concerns Staphylococcus aureus. Description: Antibacterial activity against quinolone-resistant Staphylococcus aureus CCARM 3505 after 24 hrs by two-fold serial dilution method. In kind it is functional. The conditions noted are these: CCARM 3505, 24 h. The method, boiled down:
as §1

For assay [15], the system named is Staphylococcus aureus. Description: Antibacterial activity against quinolone-resistant Staphylococcus aureus CCARM 3519 after 24 hrs by two-fold serial dilution method. In kind it is functional. The conditions noted are these: CCARM 3519, 24 h. The method, boiled down:
as §1

In assay [16] the test system is Staphylococcus aureus. Description: Bactericidal activity against methicillin-resistant Staphylococcus aureus CCARM 3167 after 24 hrs by agar plate method. In kind it is functional. The conditions noted are these: CCARM 3167, 24 h. In a few lines: (§5)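 5 µL from each well without visible growth plated on fresh Mueller-Hinton agar, then 37 °C for a further 24 h. MBC is the lowest concentration giving no visible colonies. Run in triplicate.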

The test system of assay [17] is Staphylococcus aureus. Description: Bactericidal activity against quinolone-resistant Staphylococcus aureus CCARM 3519 after 24 hrs by agar plate method. It counts as functional. The conditions noted are these: CCARM 3519, 24 h. In a few lines: as §5
Assay [18] relates to Staphylococcus aureus. Description: Bactericidal activity against Staphylococcus aureus KCTC 503 after 24 hrs by agar plate method. In kind it is functional. The conditions noted are these: KCTC 503, 24 h. In a few lines:
as §5

The test system of assay [19] is Streptococcus mutans. Description: Bactericidal activity against Streptococcus mutans 3065 after 24 hrs by agar plate method. The conditions noted are these: Streptococcus mutans, 3065, 24 h. In kind it is functional. In a few lines:
as §3

In assay [20] the test system is Staphylococcus aureus subsp. aureus RN4220. Description: Ratio of MBC to MIC for Staphylococcus aureus RN4220. It counts as functional. The method, boiled down: as §4
The test system of assay [21] is Staphylococcus aureus. Description: Ratio of MBC to MIC for Staphylococcus aureus KCTC 503. In kind it is functional. The method, boiled down:
as §4

Assay [22] has as its system Staphylococcus aureus. Description: Bactericidal activity against methicillin-resistant Staphylococcus aureus CCARM 3506 after 24 hrs by agar plate method. In kind it is functional. The conditions noted are these: CCARM 3506, 24 h. The method, boiled down: as §5
For assay [23], the system named is Staphylococcus aureus. Description: Bactericidal activity against quinolone-resistant Staphylococcus aureus CCARM 3505 after 24 hrs by agar plate method. In kind it is functional. As to conditions: CCARM 3505, 24 h. In a few lines:
as §5

`O=C(O)CN1C(=O)/C(=C/c2ccc(/C=N/n3c(-c4ccccc4Br)n[nH]c3=S)cc2)SC1=S`: the MIC against Staphylococcus aureus [1] was 64 µg/mL (≈ 114 µM); in the assay with Staphylococcus aureus [2], over 64 µg/mL; with Staphylococcus aureus [3], over 64 µg/mL; with Streptococcus mutans [4], over 64 µg/mL; in the assay with Escherichia coli [5], 64 µg/mL (≈ 114 µM); against Escherichia coli [6], over 128 µg/mL. Besides, the MIC with Pseudomonas aeruginosa [7] is over 128 µg/mL; in the assay on Pseudomonas aeruginosa [8], over 128 µg/mL; with Salmonella typhimurium it was over 128 µg/mL; in the assay on Candida albicans, over 64 µg/mL; against Staphylococcus aureus [12], 64 µg/mL (≈ 114 µM); in the assay with Staphylococcus aureus [13], over 64 µg/mL. For the same compound, the MIC in the assay with Staphylococcus aureus [14] was over 64 µg/mL; with Staphylococcus aureus [15], 64 µg/mL (≈ 114 µM). In addition, the MBC against Staphylococcus aureus [9] is over 256 µg/mL; against Escherichia coli [10] it was 256 µg/mL (≈ 457 µM); in the assay with Staphylococcus aureus [16] it was 256 µg/mL (≈ 457 µM); in the assay on Staphylococcus aureus [17] it was over 256 µg/mL. Also, the Ratio entry in the assay on Escherichia coli [11] was “<=4”.

`O=C(O)[C@H](Cc1ccccc1)N1C(=O)/C(=C/c2ccc(/C=N/n3c(-c4ccccc4Cl)n[nH]c3=S)cc2)SC1=S`: the MIC against Staphylococcus aureus [1] is 16 µg/mL (≈ 26.4 µM); in the assay with Staphylococcus aureus [2], over 64 µg/mL; against Staphylococcus aureus [3] it was 16 µg/mL (≈ 26.4 µM); in the assay with Streptococcus mutans [4] it was 16 µg/mL (≈ 26.4 µM); with Escherichia coli [5] it was over 128 µg/mL; against Escherichia coli [6], over 128 µg/mL. Besides, the minimum inhibitory concentration (MIC) in the assay with Pseudomonas aeruginosa [7] was over 128 µg/mL; with Pseudomonas aeruginosa [8] it was over 128 µg/mL; with Salmonella typhimurium, over 128 µg/mL; against Candida albicans it was over 64 µg/mL; with Staphylococcus aureus [12], 16 µg/mL (≈ 26.4 µM); with Staphylococcus aureus [13], 16 µg/mL (≈ 26.4 µM). Besides, the MIC with Staphylococcus aureus [14] and in the assay on Staphylococcus aureus [15] was 16 µg/mL (≈ 26.4 µM) each time. Besides, the MBC in the assay on Staphylococcus aureus [9] is 32 µg/mL (≈ 52.8 µM); against Staphylococcus aureus [18], 64 µg/mL (≈ 106 µM); in the assay on Streptococcus mutans [19], over 128 µg/mL; in the assay on Staphylococcus aureus [16] it was 32 µg/mL (≈ 52.8 µM); with Staphylococcus aureus [22], 64 µg/mL (≈ 106 µM); against Staphylococcus aureus [23] it was over 128 µg/mL. The same compound came in with a minimum bactericidal concentration (MBC) in the assay with Staphylococcus aureus [17] of over 128 µg/mL. The results for the Ratio (in assay [20]; in the assay with Staphylococcus aureus [21]) were 2 and “<=4”, respectively.

Regarding `O=C(O)CN1C(=O)/C(=C/c2ccc(/C=N/n3c(-c4ccccc4Cl)n[nH]c3=S)cc2)SC1=S`, the MIC in the assay with Staphylococcus aureus [1] was 64 µg/mL (≈ 124 µM); in the assay on Staphylococcus aureus [2] it was over 64 µg/mL; with Staphylococcus aureus [3] it was over 64 µg/mL; against Streptococcus mutans [4] it was over 64 µg/mL; against Escherichia coli [5] it was 64 µg/mL (≈ 124 µM); in the assay with Escherichia coli [6], over 128 µg/mL. In addition, the MIC with Pseudomonas aeruginosa [7] was over 128 µg/mL; in the assay with Pseudomonas aeruginosa [8] it was over 128 µg/mL; in the assay with Salmonella typhimurium, over 128 µg/mL; with Candida albicans, over 64 µg/mL; against Staphylococcus aureus [12], over 64 µg/mL; against Staphylococcus aureus [13] it was over 64 µg/mL. Further, the MIC in the assay with Staphylococcus aureus [14] and against Staphylococcus aureus [15] was over 64 µg/mL in each case. Besides, the MBC against Staphylococcus aureus [9] stood at 256 µg/mL (≈ 496 µM); with Escherichia coli [10], 128 µg/mL (≈ 248 µM). Also, the Ratio entry in the assay with Escherichia coli [11] is “<=4”.

Usually MIC stands for the lowest concentration found to suppress growth. Higher therefore signals a less susceptible organism. In general, MBC refers to the smallest concentration meeting the test's criterion for killing. Low values mean more potent killing, high ones less potent killing.
